# According to ChEMBL document CHEMBL5724801, “EUbOPEN Chemogenomics Library - Multiplex” (2024):
# “And” between values parts separate entries of the source, which are not always exact repeats. Equal entries are not always repeated.
# Test system: Fibroblast
# Experiment: Multiplex assay against human fibroblast
# Type: toxicity, cell-based
# Outline: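 Hoechst33342, BioTracker Green Microtubule Cytoskeleton Dye, MitoTracker Red and Annexin V Alexa Fluor 680 were added to live cells at seeding, and imaging on a CQ1 microscope at 37°C and 5% CO2 followed compound addition. Gating by CellPathfinder machine learning separated cells into Hoechst high-intensity objects or normal cells, then normal cells into healthy, pyknosed or fragmented nuclei, then pyknosed cells into mitotic or apoptotic. Per cents of healthy-nucleus cells are reported for the tubulin, mitochondrial-mass and membrane-permeability phenotypes.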
# [1] = 12 h, 1 µM, compound concentration 1 uM
# [2] = 12 h, 10 µM, compound concentration 10 uM
# [3] = 24 h, 1 µM, compound concentration 1 uM
# [4] = 24 h, 10 µM, compound concentration 10 uM
# [5] = 48 h, 1 µM, compound concentration 1 uM
# [6] = 48 h, 10 µM, compound concentration 10 uM
smiles,measurement,setting,value
Nc1nccc(-c2ccn3c(N)nccc23)n1,Population Apoptotic (%),[1],13.51% and 18.75%
same,Population Healthy Nuclei (%),[1],61.49% and 82.11%
same,Population Hoechst High Intensity Objects (%),[1],0%
same,Population Membrane Permeable-Phenotype (%),[1],5.05% and 4.47%
same,Population Mitochondria Different-Phenotype (%),[1],4.04% and 6.7%
same,Population Mitotic Cells (%),[1],86.49% and 81.25%
same,Population Normal (%),[1],100%
same,Population Pyknosed Nuclei (%),[1],22.98% and 14.68%
same,Population Tubulin-Different-Phenotype (%),[1],7.07% and 20.11%
same,Total Cell Count,[1],161 and 218
same,Population Apoptotic (%),[2],10.71% and 9.09%
same,Population Fragmented Nuclei (%),[2],8.62% and 3.03%
same,Population Healthy Nuclei (%),[2],75.29% and 82.68%
same,Population Hoechst High Intensity Objects (%),[2],0%
same,Population Membrane Permeable-Phenotype (%),[2],8.4% and 3.14%
same,Population Mitochondria Different-Phenotype (%),[2],6.87% and 7.33%
same,Population Mitotic Cells (%),[2],89.29% and 90.91%
same,Population Normal (%),[2],100%
same,Population Pyknosed Nuclei (%),[2],16.09% and 14.29%
same,Population Tubulin-Different-Phenotype (%),[2],9.16% and 16.75%
same,Total Cell Count,[2],174 and 231
same,Population Apoptotic (%),[3],15.56% and 14.81%
same,Population Fragmented Nuclei (%),[3],8.38% and 5.44%
same,Population Healthy Nuclei (%),[3],68.06% and 83.26%
same,Population Hoechst High Intensity Objects (%),[3],0%
same,Population Membrane Permeable-Phenotype (%),[3],0.77% and 2.51%
same,Population Mitochondria Different-Phenotype (%),[3],2.31% and 2.51%
same,Population Mitotic Cells (%),[3],84.44% and 85.19%
same,Population Normal (%),[3],100%
same,Population Pyknosed Nuclei (%),[3],23.56% and 11.3%
same,Population Tubulin-Different-Phenotype (%),[3],13.08% and 16.58%
same,Total Cell Count,[3],191 and 239
same,Population Apoptotic (%),[4],6.98% and 4.35%
same,Population Fragmented Nuclei (%),[4],9.95% and 3.5%
same,Population Healthy Nuclei (%),[4],69.67% and 87.55%
same,Population Hoechst High Intensity Objects (%),[4],0%
same,Population Membrane Permeable-Phenotype (%),[4],4.76% and 5.33%
same,Population Mitochondria Different-Phenotype (%),[4],5.44% and 2.22%
same,Population Mitotic Cells (%),[4],93.02% and 95.65%
same,Population Normal (%),[4],100%
same,Population Pyknosed Nuclei (%),[4],20.38% and 8.95%
same,Population Tubulin-Different-Phenotype (%),[4],16.33% and 21.33%
same,Total Cell Count,[4],211 and 257
same,Population Apoptotic (%),[5],22.73% and 26.09%
same,Population Fragmented Nuclei (%),[5],8.37% and 5.8%
same,Population Healthy Nuclei (%),[5],81.4% and 83.93%
same,Population Hoechst High Intensity Objects (%),[5],0%
same,Population Membrane Permeable-Phenotype (%),[5],1.14% and 3.72%
same,Population Mitochondria Different-Phenotype (%),[5],9.71% and 2.66%
same,Population Mitotic Cells (%),[5],77.27% and 73.91%
same,Population Normal (%),[5],100%
same,Population Pyknosed Nuclei (%),[5],10.23% and 10.27%
same,Total Cell Count,[5],215 and 224
same,Population Apoptotic (%),[6],23.53% and 19.05%
same,Population Fragmented Nuclei (%),[6],6.48% and 4.4%
same,Population Healthy Nuclei (%),[6],86.64% and 87.2%
same,Population Hoechst High Intensity Objects (%),[6],0%
same,Population Membrane Permeable-Phenotype (%),[6],1.87% and 1.83%
same,Population Mitotic Cells (%),[6],76.47% and 80.95%
same,Population Normal (%),[6],100%
same,Population Pyknosed Nuclei (%),[6],6.88% and 8.4%
same,Total Cell Count,[6],247 and 250
N#Cc1ccnc(Nc2cc(C3CCN(C4COC4)CC3)cc(N3CCC(F)(F)C3)n2)c1,Population Apoptotic (%),[1],14.12% and 22.64%
same,Population Fragmented Nuclei (%),[1],18.52% and 8.85%
same,Population Healthy Nuclei (%),[1],42.13% and 67.7%
same,Population Hoechst High Intensity Objects (%),[1],0%
same,Population Membrane Permeable-Phenotype (%),[1],3.3% and 2.61%
same,Population Mitochondria Different-Phenotype (%),[1],16.48% and 9.8%
same,Population Mitotic Cells (%),[1],85.88% and 77.36%
same,Population Normal (%),[1],100%
same,Population Pyknosed Nuclei (%),[1],39.35% and 23.45%
same,Population Tubulin-Different-Phenotype (%),[1],31.87% and 33.33%
same,Total Cell Count,[1],216 and 226
same,Population Apoptotic (%),[2],60.19% and 71.72%
same,Population Fragmented Nuclei (%),[2],13.02% and 15.68%
same,Population Healthy Nuclei (%),[2],36.74% and 30.81%
same,Population Hoechst High Intensity Objects (%),[2],0% and 0.54%
same,Population Mitochondria Different-Phenotype (%),[2],35.44% and 45.61%
same,Population Mitotic Cells (%),[2],39.81% and 28.28%
same,Population Normal (%),[2],100% and 99.46%
same,Population Pyknosed Nuclei (%),[2],50.23% and 53.51%
same,Population Tubulin-Different-Phenotype (%),[2],45.57% and 73.68%
same,Total Cell Count,[2],215 and 186
same,Population Apoptotic (%),[3],7.81% and 14%
same,Population Fragmented Nuclei (%),[3],19.58% and 9.81%
same,Population Healthy Nuclei (%),[3],53.75% and 66.82%
same,Population Hoechst High Intensity Objects (%),[3],0%
same,Population Membrane Permeable-Phenotype (%),[3],5.43% and 4.2%
same,Population Mitochondria Different-Phenotype (%),[3],19.38% and 23.08%
same,Population Mitotic Cells (%),[3],92.19% and 86%
same,Population Normal (%),[3],100%
same,Population Pyknosed Nuclei (%),[3],26.67% and 23.36%
same,Population Tubulin-Different-Phenotype (%),[3],29.46% and 47.55%
same,Total Cell Count,[3],240 and 214
same,Population Apoptotic (%),[4],58.59% and 84.62%
same,Population Fragmented Nuclei (%),[4],13.17% and 9.55%
same,Population Healthy Nuclei (%),[4],38.54% and 39.33%
same,Population Hoechst High Intensity Objects (%),[4],0% and 0.56%
same,Population Membrane Permeable-Phenotype (%),[4],10.13% and 20%
same,Population Mitochondria Different-Phenotype (%),[4],32.91% and 55.71%
same,Population Mitotic Cells (%),[4],41.41% and 15.38%
same,Population Normal (%),[4],100% and 99.44%
same,Population Pyknosed Nuclei (%),[4],48.29% and 51.12%
same,Population Tubulin-Different-Phenotype (%),[4],37.97% and 78.57%
same,Total Cell Count,[4],205 and 179
same,Population Fragmented Nuclei (%),[5],19.03% and 11.35%
same,Population Healthy Nuclei (%),[5],63.97% and 74.24%
same,Population Hoechst High Intensity Objects (%),[5],0%
same,Population Membrane Permeable-Phenotype (%),[5],2.53% and 2.94%
same,Population Mitochondria Different-Phenotype (%),[5],21.52% and 11.18%
same,Population Mitotic Cells (%),[5],92.86% and 57.58%
same,Population Normal (%),[5],100%
same,Population Pyknosed Nuclei (%),[5],17% and 14.41%
same,Population Tubulin-Different-Phenotype (%),[5],32.91% and 54.12%
same,Total Cell Count,[5],247 and 229
same,Population Apoptotic (%),[6],59.57% and 79.01%
same,Population Fragmented Nuclei (%),[6],13% and 11.52%
same,Population Healthy Nuclei (%),[6],44.84% and 46.07%
same,Population Hoechst High Intensity Objects (%),[6],0% and 0.52%
same,Population Membrane Permeable-Phenotype (%),[6],7% and 15.91%
same,Population Mitochondria Different-Phenotype (%),[6],36% and 20.45%
same,Population Mitotic Cells (%),[6],40.43% and 20.99%
same,Population Normal (%),[6],100% and 99.48%
same,Population Pyknosed Nuclei (%),[6],42.15% and 42.41%
same,Population Tubulin-Different-Phenotype (%),[6],37% and 56.82%
same,Total Cell Count,[6],223 and 192
CCOc1c2c(c(OCC)c3ncccc13)CN(c1ccc(CS(=O)(=O)NC(=O)Cc3ccccc3OC)cc1C)C2=O,Population Apoptotic (%),[1],44% and 38%
same,Population Fragmented Nuclei (%),[1],15% and 37%
same,Population Healthy Nuclei (%),[1],68% and 42%
same,Population Hoechst High Intensity Objects (%),[1],0% and 4%
same,Population Membrane Permeable-Phenotype (%),[1],1% and 8%
same,Population Mitochondria Different-Phenotype (%),[1],3% and 2%
same,Population Mitotic Cells (%),[1],55% and 61%
same,Population Normal (%),[1],99% and 95%
same,Population Pyknosed Nuclei (%),[1],15% and 19%
same,Population Tubulin-Different-Phenotype (%),[1],23% and 62%
same,Total Cell Count,[1],120 and 111
same,Population Apoptotic (%),[2],35% and 21%
same,Population Fragmented Nuclei (%),[2],15% and 19%
same,Population Healthy Nuclei (%),[2],63% and 50%
same,Population Hoechst High Intensity Objects (%),[2],1% and 3%
same,Population Membrane Permeable-Phenotype (%),[2],1% and 7%
same,Population Mitochondria Different-Phenotype (%),[2],6% and 8%
same,Population Mitotic Cells (%),[2],64% and 78%
same,Population Normal (%),[2],98% and 96%
same,Population Pyknosed Nuclei (%),[2],21% and 29%
same,Population Tubulin-Different-Phenotype (%),[2],27% and 54%
same,Total Cell Count,[2],161 and 146
same,Population Apoptotic (%),[3],56% and 46%
same,Population Fragmented Nuclei (%),[3],13% and 37%
same,Population Healthy Nuclei (%),[3],67% and 32%
same,Population Hoechst High Intensity Objects (%),[3],3% and 2%
same,Population Mitochondria Different-Phenotype (%),[3],3%
same,Population Mitotic Cells (%),[3],43% and 53%
same,Population Normal (%),[3],96% and 97%
same,Population Pyknosed Nuclei (%),[3],18% and 29%
same,Population Tubulin-Different-Phenotype (%),[3],23% and 69%
same,Total Cell Count,[3],127 and 104
same,Population Apoptotic (%),[4],42%
same,Population Fragmented Nuclei (%),[4],17% and 25%
same,Population Healthy Nuclei (%),[4],66% and 49%
same,Population Hoechst High Intensity Objects (%),[4],3% and 4%
same,Population Membrane Permeable-Phenotype (%),[4],1% and 5%
same,Population Mitochondria Different-Phenotype (%),[4],2%
same,Population Mitotic Cells (%),[4],57%
same,Population Normal (%),[4],96% and 95%
same,Population Pyknosed Nuclei (%),[4],15% and 25%
same,Population Tubulin-Different-Phenotype (%),[4],19% and 50%
same,Total Cell Count,[4],171 and 142
same,Population Apoptotic (%),[5],57% and 66%
same,Population Fragmented Nuclei (%),[5],18% and 47%
same,Population Healthy Nuclei (%),[5],66% and 40%
same,Population Hoechst High Intensity Objects (%),[5],3% and 5%
same,Population Membrane Permeable-Phenotype (%),[5],1% and 5%
same,Population Mitochondria Different-Phenotype (%),[5],3% and 7%
same,Population Mitotic Cells (%),[5],42% and 33%
same,Population Normal (%),[5],96% and 94%
same,Population Pyknosed Nuclei (%),[5],15% and 12%
same,Population Tubulin-Different-Phenotype (%),[5],26% and 72%
same,Total Cell Count,[5],128 and 105
same,Population Apoptotic (%),[6],71% and 29%
same,Population Fragmented Nuclei (%),[6],16% and 34%
same,Population Healthy Nuclei (%),[6],63% and 45%
same,Population Hoechst High Intensity Objects (%),[6],7% and 9%
same,Population Membrane Permeable-Phenotype (%),[6],1% and 7%
same,Population Mitochondria Different-Phenotype (%),[6],2% and 5%
same,Population Mitotic Cells (%),[6],28% and 70%
same,Population Normal (%),[6],92% and 90%
same,Population Pyknosed Nuclei (%),[6],20%
same,Population Tubulin-Different-Phenotype (%),[6],20% and 51%
same,Total Cell Count,[6],171 and 131
